The source made the active and inactive calls.
Key:
[1] = target: T1, G-protein coupled receptor 84 (Homo sapiens, UniProt Q9NQS5); test: Agonist activity at human GPR84 expressed in CHO cells assessed as beta-arrestin recruitment after 90 mins by beta-galactosidase complementation assay; type: cell-based
Method in brief: (§1)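 CHO cells co-expressing human GPR84–β-galactosidase fragment and β-arrestin–complementary fragment, 20,000 per well. Compounds in DMSO (final ≤1 %) added for 90 min, then detection reagent for 60 min at rt; luminescence read. Three to five independent experiments in duplicate.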

[2] = target: T2, Free fatty acid receptor 4 (Homo sapiens) (UniProt Q5NUL3); test: Antagonist activity at human FFAR4 expressed in CHO cells assessed as inhibition of TUG-89-induced beta-arrestin recruitment at 10 uM preincubated for 30 mins followed by TUG-89 addition measured after 90 mins by beta-galactosidase complementation assay; type: cell-based
T2 sequence (whole entry): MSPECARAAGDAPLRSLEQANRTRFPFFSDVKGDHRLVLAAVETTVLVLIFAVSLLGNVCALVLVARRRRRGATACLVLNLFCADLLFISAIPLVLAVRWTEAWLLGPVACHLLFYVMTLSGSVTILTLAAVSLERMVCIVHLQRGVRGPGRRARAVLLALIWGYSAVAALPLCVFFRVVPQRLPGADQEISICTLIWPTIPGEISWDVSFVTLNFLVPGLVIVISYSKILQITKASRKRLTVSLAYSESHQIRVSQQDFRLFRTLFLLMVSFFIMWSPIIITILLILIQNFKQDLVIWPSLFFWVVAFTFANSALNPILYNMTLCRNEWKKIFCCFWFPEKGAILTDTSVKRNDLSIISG

[3] = target: T1, G-protein coupled receptor 84; test: Agonist activity at Gi coupled human GPR84 expressed in CHO cells assessed as inhibition of forskolin-induced cAMP accumulation after 15 mins in presence of [3H]-cAMP by radiometric assay; type: functional, cell-based
Method in brief: (§2)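 Forskolin (10 µM) added with or without test compound for 15 min. Cells lysed in hot (90 °C) EDTA/Triton X-100 solution. cAMP measured radiometrically with bovine adrenal binding protein and [³H]cAMP, expressed as % of forskolin-alone response.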

[4] = target: T1, G-protein coupled receptor 84; test: Agonist activity at human GPR84 expressed in CHO cells assessed as beta-arrestin recruitment at 10 uM after 90 mins by beta-galactosidase complementation assay relative to embelin; type: cell-based; method in brief: as §1
[5] = target: T3, Free fatty acid receptor 1 (Homo sapiens, UniProt O14842); test: Agonist activity at Gq protein coupled human FFAR1 expressed in human 1321N1 cells assessed as induction of intracellular calcium level at 10 uM measured at 1.2 secs time interval by Fluo-4-AM dye based fluorescence assay; type: functional, cell-based
Method in brief: (§3)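 1321N1 astrocytoma cells retrovirally expressing human FFAR1, 50,000 per well, loaded 60 min at rt in dark with 3 µM Fluo-4-AM and 0.06 % Pluronic F-127 in HBSS. Compounds at 10 µM final; antagonist mode uses 30 min preincubation before TUG-424 (final 1 µM). Fluorescence at 520 nm (excitation 485 nm), 90 reads at 1.2 s intervals. Normalized to TUG-424 at 10 µM (agonist) or 1 µM (antagonist).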

[6] = target: T1, G-protein coupled receptor 84; test: Antagonist activity at Gi coupled human GPR84 expressed in CHO cells assessed as inhibition of decanoic acid-induced receptor activation at 10 uM; type: cell-based
[7] = target: T1, G-protein coupled receptor 84; test: Agonist activity at Gi coupled human GPR84 expressed in CHO cells assessed as inhibition of forskolin-induced cAMP accumulation at 10 uM after 15 mins in presence of [3H]-cAMP by radiometric assay relative to decanoic acid; type: functional, cell-based; method in brief: as §2
[8] = target: T2, Free fatty acid receptor 4 (Homo sapiens); test: Agonist activity at human FFAR4 expressed in CHO cells assessed as beta-arrestin recruitment at 10 uM after 90 mins by beta-galactosidase complementation assay; type: cell-based
Method in brief: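 Human FFAR4 in CHO β-galactosidase complementation cells, 30,000 per well, serum-free F12 ~4 h before assay; final DMSO 1 %, compounds 10 µM. Agonist mode: 90 min with agonist, then detection 60 min rt dark; luminescence. 3–4 experiments in duplicate.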

[9] = target: T3, Free fatty acid receptor 1; test: Antagonist activity at Gq protein coupled human FFAR1 expressed in human 1321N1 cells assessed as inhibition of TUG-424-induced intracellular calcium level preincubated for 30 mins followed by TUG-424 addition measured at 1.2 secs time interval by Fluo-4-AM dye based fluorescence assay; type: functional, cell-based; method in brief: as §3
[10] = target: T1, G-protein coupled receptor 84; test: Agonist activity at Gi coupled human GPR84 expressed in CHO cells assessed as inhibition of forskolin-induced cAMP accumulation up to 100 uM preincubated for 5 mins followed by forskolin addition measured after 15 mins in presence of [3H]-cAMP by radiometric assay; type: functional, cell-based
Method in brief: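 Concentration-response in CHO-hGPR84 cells. Compound preincubated 5 min, then forskolin 10 µM added for a further 15 min. Maximal forskolin-induced cAMP without agonist set as 100 %. […] Mean ± SEM of 3 independent experiments in duplicate.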

T1 sequence (Q9NQS5 whole entry, the tested form may be a part): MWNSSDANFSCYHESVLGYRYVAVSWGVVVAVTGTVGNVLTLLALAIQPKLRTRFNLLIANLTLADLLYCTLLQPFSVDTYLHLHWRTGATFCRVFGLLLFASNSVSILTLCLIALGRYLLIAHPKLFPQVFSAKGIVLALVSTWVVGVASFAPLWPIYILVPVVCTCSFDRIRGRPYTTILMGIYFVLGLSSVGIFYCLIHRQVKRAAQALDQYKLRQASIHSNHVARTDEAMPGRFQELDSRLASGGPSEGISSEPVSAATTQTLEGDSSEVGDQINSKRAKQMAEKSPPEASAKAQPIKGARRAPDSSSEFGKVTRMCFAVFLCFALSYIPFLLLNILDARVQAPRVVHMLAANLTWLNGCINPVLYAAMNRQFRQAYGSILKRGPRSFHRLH
T3 sequence (O14842 whole entry): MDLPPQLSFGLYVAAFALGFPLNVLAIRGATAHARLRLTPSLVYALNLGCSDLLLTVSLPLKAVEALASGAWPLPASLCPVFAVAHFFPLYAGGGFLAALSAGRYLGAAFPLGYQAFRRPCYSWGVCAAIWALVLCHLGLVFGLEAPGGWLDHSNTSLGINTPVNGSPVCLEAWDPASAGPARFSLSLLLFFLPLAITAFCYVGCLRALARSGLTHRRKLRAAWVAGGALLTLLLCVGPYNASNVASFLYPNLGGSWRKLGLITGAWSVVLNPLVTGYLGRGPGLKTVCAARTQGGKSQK

SMILES	EC50 [1] [µM]	inhibition [2]	EC50 [3] [µM]	Emax [4] [%]	Activity [5]	inhibition [6]	Emax [7] [%]	Activity [8]	EC50 [9] [µM]	inhibition [10]
Oc1ccc(C(c2c[nH]c3ccccc23)c2c[nH]c3ccccc23)cc1	> 10	inactive	> 10	-5	inactive	inactive	7	inactive	–	–
CCCCC(c1c[nH]c2ccccc12)c1c[nH]c2ccccc12	> 10	inactive	> 10	-3	inactive	inactive	-4	inactive	–	–
O=C1Nc2ccccc2/C1=C/c1c[nH]c2ccccc12	> 10	inactive	> 10	-22	inactive	inactive	-17	inactive	–	–
Cc1ccc(C(c2c[nH]c3ccccc23)c2c[nH]c3ccccc23)cc1	> 10	inactive	> 10	10	inactive	inactive	2	inactive	–	–
c1ccc2c(C(c3c[nH]c4ccccc34)c3c[nH]c4ccccc34)c[nH]c2c1	> 10	inactive	> 10	10	inactive	inactive	-10	inactive	–	–
O=C1Nc2ccccc2C1=Cc1ccc2[nH]ccc2c1	> 10	inactive	> 10	-7	inactive	inactive	-16	inactive	–	–
OCc1c[nH]c2ccccc12	–	–	–	–	–	–	–	–	–	inactive
Cc1[nH]c2ccccc2c1Cc1c(C)[nH]c2ccccc12	> 10	inactive	≥ 10	23	inactive	inactive	42	inactive	–	–
COc1ccc2[nH]cc(C=C3C(=O)Nc4ccc(F)cc43)c2c1	> 10	inactive	> 10	-31	inactive	inactive	7	inactive	–	–
c1ccc2c(c1)[nH]c1cc3c(cc12)[nH]c1ccccc13	–	–	–	–	–	–	–	–	–	inactive
CC(c1c[nH]c2cccc(F)c12)c1c[nH]c2cccc(F)c12	> 10	inactive	> 10	34	inactive	inactive	5	inactive	–	–
Cn1cc(Cc2cn(C)c3ccccc23)c2ccccc21	> 10	inactive	> 10	-3	inactive	inactive	-37	inactive	–	–
Fc1ccc2[nH]cc(Cc3c[nH]c4ccc(F)c(F)c34)c2c1F	> 10	inactive	0.377	-2	inactive	–	123	inactive	–	–
c1cc2c(c(C(c3c[nH]c4ccccc34)c3c[nH]c4ccccc34)c1)OCO2	> 10	inactive	> 10	7	inactive	inactive	0	inactive	–	–

Continued, values first:

EC50 [1] [µM]	inhibition [2]	EC50 [3] [µM]	Emax [4] [%]	Activity [5]	inhibition [6]	Emax [7] [%]	Activity [8]	EC50 [9] [µM]	inhibition [10]	SMILES
6.07	inactive	> 10	199	inactive	inactive	-24	inactive	8.81	–	CCCC(c1c[nH]c2ccccc12)c1c[nH]c2ccccc12
> 10	inactive	> 10	3	inactive	inactive	-5	inactive	–	–	CC(c1c[nH]c2ccccc12)c1c[nH]c2ccccc12 [VIBRINDOLE A]
7.53	inactive	0.625	48	inactive	–	89	inactive	–	–	Fc1ccc2c(Cc3c[nH]c4cc(F)ccc34)c[nH]c2c1
2.27	inactive	> 10	115	inactive	inactive	-12	inactive	–	–	c1cnc2[nH]cc(Cc3c[nH]c4ncccc34)c2c1
> 10	inactive	≥ 10	8	inactive	inactive	43	inactive	–	–	Cn1cc(Cc2c[nH]c3ccccc23)c2ccccc21
5.34	inactive	> 10	118	inactive	inactive	4	inactive	–	–	Clc1ccc2c(Cc3c[nH]c4cc(Cl)ccc34)c[nH]c2c1
10.3	inactive	0.187	92	inactive	–	121	inactive	–	–	Fc1cc2[nH]cc(Cc3c[nH]c4cc(F)c(F)cc34)c2cc1F
1.23	inactive	0.328	108	inactive	–	110	inactive	6.49	–	Fc1cccc2[nH]cc(Cc3c[nH]c4cccc(F)c34)c12
19	inactive	0.553	161	inactive	–	104	inactive	–	–	O=C(c1c[nH]c2ccccc12)c1c[nH]c2ccccc12
> 10	inactive	0.987	24	inactive	–	112	inactive	–	–	Cc1cccc2[nH]cc(Cc3c[nH]c4cccc(C)c34)c12
> 10	inactive	≥ 10	-5	inactive	inactive	28	inactive	–	–	O=C(O)c1ccc2[nH]cc(Cc3c[nH]c4ccc(C(=O)O)cc34)c2c1
1.2	inactive	0.365 to 0.369	103	inactive	–	119	inactive	–	–	COc1ccc2[nH]cc(Cc3c[nH]c4ccc(OC)cc34)c2c1
6.47	inactive	1.89	110	inactive	–	97	inactive	–	–	COc1ccc2[nH]cc(Cc3c[nH]c4ccccc34)c2c1

Source: ChEMBL document CHEMBL4014307, “Diindolylmethane Derivatives: Potent Agonists of the Immunostimulatory Orphan G Protein-Coupled Receptor GPR84” (J Med Chem, 2017)
